The values that follow come from PMC11152992 (Nature, 2024).

One data set has as its target T1, 5-HT1A (Homo sapiens, UniProt P08908).
T1 sequence (P08908 1-422): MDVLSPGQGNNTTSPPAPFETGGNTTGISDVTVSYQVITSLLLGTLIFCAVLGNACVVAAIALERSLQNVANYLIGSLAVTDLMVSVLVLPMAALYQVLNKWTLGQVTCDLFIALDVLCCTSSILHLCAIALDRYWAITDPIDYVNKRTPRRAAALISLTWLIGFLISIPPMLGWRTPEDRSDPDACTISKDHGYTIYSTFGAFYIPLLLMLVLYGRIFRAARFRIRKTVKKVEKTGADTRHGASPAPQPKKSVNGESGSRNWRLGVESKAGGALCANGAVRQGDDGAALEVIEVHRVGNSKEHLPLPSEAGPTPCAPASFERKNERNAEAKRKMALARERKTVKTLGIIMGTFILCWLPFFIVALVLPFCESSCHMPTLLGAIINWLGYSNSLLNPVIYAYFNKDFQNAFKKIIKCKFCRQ
Briefly: 5-HT1A-mediated Gi1 activation, BRET. To be noted: for EC50: read-out: Gi BRET EC50, 5-HT1A-mediated Gi1 activation, HEK293-T cells; for 5-HT1A efficacy (in words): Gi BRET, compared with serotonin; for maximum drug effect (Emax): 5-HT1A-mediated activation of Gi1, BRET. The class given is cell-based.

Another data set has as its target 5-HT2A (Homo sapiens, UniProt P28223). Description: 5-HT2A-mediated Gq activation, BRET. Particulars: relative to 5-MeO-DMT. The class given is cell-based.
For another data set, the target named is 5-HT2A(N343A) (Homo sapiens, UniProt P28223, N343A). Description: 5-HT2A-Gq BRET at mutant receptor N343A. Particulars: 5-HT2A N343A versus wild type. Format: cell-based.
Chain of 5-HT2A(N343A) (P28223 whole entry N343A): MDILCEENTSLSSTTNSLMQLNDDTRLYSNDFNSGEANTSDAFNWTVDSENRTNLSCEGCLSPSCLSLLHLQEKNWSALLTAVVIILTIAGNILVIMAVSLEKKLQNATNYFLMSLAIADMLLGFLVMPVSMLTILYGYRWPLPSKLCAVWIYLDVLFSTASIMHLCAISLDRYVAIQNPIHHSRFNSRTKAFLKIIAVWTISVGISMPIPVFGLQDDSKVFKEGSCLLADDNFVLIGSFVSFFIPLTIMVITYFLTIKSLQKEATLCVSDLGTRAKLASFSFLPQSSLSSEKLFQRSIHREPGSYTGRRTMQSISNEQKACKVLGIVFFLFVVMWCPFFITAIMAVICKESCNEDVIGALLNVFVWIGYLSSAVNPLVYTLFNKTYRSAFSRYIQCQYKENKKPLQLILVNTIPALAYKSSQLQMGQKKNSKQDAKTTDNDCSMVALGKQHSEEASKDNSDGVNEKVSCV
Data set [1] deals with locomotor activity (measure of 5-HT1A activation). Briefly: Open-field locomotion assay. Format: in vivo, C57BL/6J mice. To be noted: mice, s.c. The procedure, abridged: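 Male C57BL/6J mice aged 10–15 weeks were habituated for 30 min, then pretreated with vehicle or WAY-100635 (1 or 2 mg kg⁻¹ s.c.). Test compound followed 15 min later, s.c. at 0.1–3 or 0.3–10 mg kg⁻¹. Mice were placed immediately in a clear arena lit at about 330 lux. Observers were blinded; total locomotion was recorded automatically over 30 min, n = 7–8 per group.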

The test system of data set [2] is head-twitch response (measure of 5-HT2A activation). Description: Head-twitch response. Format: in vivo, C57BL/6J mice. To be noted: mice, following co-administration of the 5-HT1A-selective antagonist WAY-100635.
The next data set relates to 5-HT1A(A365N). Briefly: 5-HT1A-Gi BRET at mutant receptor A365N. The class given is cell-based, human. Particulars: 5-HT1A A365N versus wild type.
A short description of data set [3]: Mouse brain tissue binding. The class given is in vitro ADME. Particulars: for fraction unbound at 4 h, 5 µM: mouse, mouse brain tissue.
Another data set deals with 5-HT2A(V366N) (Homo sapiens, UniProt P28223, V366N). Particulars: 5-HT2A V366N versus wild type.
Chain of 5-HT2A(V366N) (P28223 whole entry V366N): as the sequence (P28223 whole entry N343A) above, with A343N, V366N counted along it
For data set [4], the system named is chronic social defeat stress mice. Description: Sucrose preference test after chronic social defeat stress. The class given is in vivo, C57BL/6J mice. To be noted: stressed mice. The procedure, abridged: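 Chronic social defeat was 10 days of 10-min bouts by CD-1 aggressors in male C57BL/6J mice. On day 10, stressed mice were housed singly and habituated to two water bottles, then given a two-bottle choice between water and 1% sucrose. Data were pooled from two independent experiments.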

Data set [5] can be described thus: Mouse plasma protein binding. Format: in vitro ADME. To be noted: for fraction unbound at 4 h, 5 µM: mouse, mouse plasma.
Data set [6] is described as follows: Human plasma protein binding. Format: in vitro ADME.

Each structure is given as a SMILES string.

Chain of 5-HT2A (P28223 whole entry): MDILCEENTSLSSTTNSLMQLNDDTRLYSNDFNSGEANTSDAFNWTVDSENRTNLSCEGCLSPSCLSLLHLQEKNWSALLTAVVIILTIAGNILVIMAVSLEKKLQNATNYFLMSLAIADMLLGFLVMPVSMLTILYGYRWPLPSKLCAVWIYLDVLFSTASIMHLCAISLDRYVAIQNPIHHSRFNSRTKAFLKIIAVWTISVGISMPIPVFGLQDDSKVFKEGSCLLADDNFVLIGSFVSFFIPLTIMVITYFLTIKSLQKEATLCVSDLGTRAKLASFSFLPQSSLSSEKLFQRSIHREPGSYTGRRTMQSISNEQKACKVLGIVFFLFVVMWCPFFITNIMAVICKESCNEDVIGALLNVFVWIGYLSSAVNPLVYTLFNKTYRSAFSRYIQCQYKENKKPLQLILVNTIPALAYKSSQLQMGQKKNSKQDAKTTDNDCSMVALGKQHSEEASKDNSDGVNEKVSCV

Turning to `COc1ccc2[nH]cc(CCN3CC=CC3)c2c1F` [4-F,5-MeO-3-PyrrolineT], on 5-HT1A, the EC50 came to 0.00022 µM.
Take `COc1ccc2[nH]cc(CCN(C)C)c2c1F` [4-F,5-MeO-DMT]: on 5-HT1A (relative to 5-MeO-DMT), the “increase in potency at 5-HT1A” value stood at 14 fold. Besides, the “decrease in 5-HT2A potency” value on 5-HT2A was 3 fold.
In the case of `CN(C)CCc1c[nH]c2ccc(O)c(F)c12` [4-F,5-OH-DMT], the “decrease in potency by N343A mutation” value at 5-HT2A(N343A) was around 19 fold.
Take `COc1ccc2[nH]cc(CCN3CC=CC3)c2c1` [5-MeO-3-PyrrolineT]: the EC50 at 5-HT1A is 0.0003 µM. Further, the “further increase in potency at 5-HT1A” value on 5-HT1A (relative to 5-MeO-PyrT) is given as “around eightfold”.
On to `CCN(CC)CCc1c[nH]c2ccc(OC)cc12` [5-MeO-DET], for which, on 5-HT1A, the “5-HT1A efficacy (in words)” value was “full efficacy” and the EC50 was 0.0371 µM.
`CCN(C)CCc1c[nH]c2ccc(OC)cc12` [5-MeO-MET]: at 5-HT1A, the “5-HT1A efficacy (in words)” value is given as “full efficacy” and the EC50 was 0.0259 µM. Also, the “locomotor activity in the open-field test (in words)” value in data set [1] is given as “dose-dependent locomotor suppression”. Further, in [2], the “HTR (in words)” value was “strong dose-dependent activity”.
In the case of `COc1ccc2[nH]cc(CCN3CCCCC3)c2c1` [5-MeO-PipT, 5-methoxypiperidinyl-tryptamine], at 5-HT1A, the EC50 amounted to 0.0885 µM. For the same molecule, the “loss of potency at 5-HT1A” value on 5-HT1A (relative to 5-MeO-PyrT) is recorded as around 42 fold.
Turning to `COc1ccc2[nH]cc(CCN3CCCC3)c2c1` [5-MeO-PyrT, 5-methoxy-N,N-pyrrolidinyl-tryptamine], the “selectivity for 5-HT1A > 5-HT2A” value at 5-HT1A (Gi BRET at 5-HT1A versus Gq BRET at 5-HT2A) is listed as above 38 fold. In addition, the “increase in 5-HT1A > 5-HT2A selectivity” value on 5-HT1A (cyclization of the amine moiety alone, relative to 5-MeO-DMT) is “approximately 38 fold”. Also, the EC50 at 5-HT1A is 0.0021 µM. Besides, the “increase in potency at 5-HT1A” value at 5-HT1A (relative to 5-MeO-DMT) is recorded as “about 12 fold”. Further, at 5-HT2A, the “decrease in 5-HT2A potency” value is recorded as “about 3 fold”.
As for `CN(C)CCc1c[nH]c2ccc(O)cc12` [5-OH-DMT, bufotenine], the “decrease in potency by A365N mutation” value in the data set on 5-HT1A(A365N) is “about 18 fold”.
On to `NC(=O)N1c2ccccc2C=Cc2ccccc21` [Carbamazepine, reference compound], for which, in [3] (37 °C), the “% Compound remaining at 4 h” value turned out to be 96%. In addition, the fraction unbound at 4 h, 5 µM turned out to be 0.118 in data set [3] (pH 7.4, % Unbound) and 0.118 in [3] (pH 7.4, fu).
As for `CN(C)CCc1c[nH]c2ccccc12` [DMT, N,N-dimethyltryptamine, reference compound], on 5-HT2A(N343A), the “effect of N343A mutation on potency (in words)” value is “minor effects”.
For `CCN(CC)C(=O)[C@@H]1C=C2c3cccc4[nH]cc(c34)C[C@H]2N(C)C1` [LSD, lysergic acid diethylamide], at 5-HT2A(V366N), the “effect of V366N mutation on signalling efficacy at 5-HT2A (in words)” value is listed as “increase in signalling efficacy”.
As to `COc1ccccc1N1CCN(CCN(C(=O)C2CCCCC2)c2ccccn2)CC1` [WAY-100635, reference compound], in data set [4], the “increase of sucrose preference in stressed mice, treatment alone” value was “not significant”.
As to `CC(=O)CC(c1ccccc1)c1c(O)c2ccccc2oc1=O` (stereo not drawn) [Warfarin, reference compound], the “% Compound remaining at 4 h” value was found to be 103.3% in [5] (Mouse Plasma, 37 °C) and 108.8% in data set [6] (Human Plasma, 37 °C). Besides, the fraction unbound at 4 h, 5 µM was 0.067 in data set [5] (pH 7.4, % Bound R2, Mouse Plasma, replicate 2, 4 h at 37 °C); 0.064 in data set [5] (pH 7.4, % Unbound); 0.064 in data set [5] (pH 7.4, fu); 0.015 in data set [6] (human, human plasma, pH 7.4, % Bound R2, Human Plasma, replicate 2, 4 h at 37 °C).
Consider `O=C1CCc2ccc(OCCCCN3CCN(c4cccc(Cl)c4Cl)CC3)cc2N1` [aripiprazole, reference compound], for which the “maximum drug effect (Emax)” value on 5-HT1A was 77.1 % of 5-HT.
For `O=C1CC2(CCCC2)CC(=O)N1CCCCN1CCN(c2ncccn2)CC1` [buspirone, reference compound], the “maximum drug effect (Emax)” value at 5-HT1A was 93.4 % of 5-HT.
Regarding `N#Cc1ccc2[nH]cc(CCCCN3CCN(c4ccc5oc(C(N)=O)cc5c4)CC3)c2c1` [vilazodone, reference compound], the “lowest concentration showing activity” value at 5-HT1A (5-HT1A Gi BRET, suspected slow binding kinetics) turned out to be 30 pM. The “maximum drug effect (Emax)” value at 5-HT1A is 97.4 % of 5-HT.
